Screening results deposited in PubChem BioAssay by The Scripps Research Institute Molecular Screening Center.
A selection: hits, their analogues and other compounds. The true share with any hit is near 2.8%.
PAFAH2 FP inh – inhibitors of human PAFAH2 | 340,000 compounds, 0.99% hits | inhibition, % at 3.39 µM | recombinant PAFAH2, FP-rhodamine activity probe, fluorescence polarization | Q99487 | AID 492956;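 active means inhibition above the mean over all tested compounds plus 3 SD, cut at about 30% in these data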;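 further: inhibitors block probe labeling of enzyme so polarization drops; 0% = enzyme with DMSO and 100% = wells lacking PAFAH2 protein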
PAFAH1B3 inh – blocks human PAF acetylhydrolase 1B catalytic subunit 3. Q15102. recombinant PAFAH1B3, FP-rhodamine probe, fluorescence polarization. inhibition, % at 3.39 µM. 340,000 compounds, 0.28% hits;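 active means inhibition above the screen-wide average of all tested compounds plus 3 SD, cut at about 25% in these data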;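 further: 0% = enzyme with DMSO only and 100% = wells lacking PAFAH1B3 protein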
HTRA1 inh – inhibitors of human serine peptidase HTRA1. inhibition, % at 5.96 µM. recombinant HTRA1, FP-rhodamine activity-based probe, fluorescence polarization. Q92743. AID 504803. 340,000 compounds, 0.5% hits; in the data active means inhibition above about 36%;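 further: 0% = enzyme with DMSO and 100% = wells lacking enzyme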
Target sequence (Q92743 whole entry, looked up): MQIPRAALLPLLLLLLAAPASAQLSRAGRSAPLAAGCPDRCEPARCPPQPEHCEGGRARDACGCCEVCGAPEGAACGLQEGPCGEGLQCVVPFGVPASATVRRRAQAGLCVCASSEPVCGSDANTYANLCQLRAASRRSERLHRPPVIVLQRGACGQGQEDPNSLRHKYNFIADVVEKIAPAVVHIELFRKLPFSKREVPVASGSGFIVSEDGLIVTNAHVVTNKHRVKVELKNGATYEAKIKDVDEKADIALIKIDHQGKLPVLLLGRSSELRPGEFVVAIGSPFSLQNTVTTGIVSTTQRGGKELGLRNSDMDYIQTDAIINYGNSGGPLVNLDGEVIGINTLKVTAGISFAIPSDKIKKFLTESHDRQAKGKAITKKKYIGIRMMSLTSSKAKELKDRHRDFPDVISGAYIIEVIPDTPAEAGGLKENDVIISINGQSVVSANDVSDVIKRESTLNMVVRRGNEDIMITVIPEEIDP
pPAFAH inh – pPAFAH (human) enzyme inhibition. Q13093. recombinant pPAFAH, FP-rhodamine probe fluorescence polarization. inhibition, % at 3.39 µM. 330,000 compounds, 1.5% hits;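 active means inhibition above the mean inhibition across the screen plus 3 SD, cut at about 25% in these data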;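 further: inhibitors block binding of the rhodamine activity-based probe so polarization drops; 0% = enzyme with DMSO and 100% = wells lacking pPAFAH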
PAFAH1B2 FP inh – PAFAH1B2 (human) inhibition. P68402. recombinant PAFAH1B2, FP-rhodamine activity probe, fluorescence polarization. inhibition, % at 3.39 µM. 340,000 compounds, 1.2% hits. AID 492953;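 active means inhibition above the mean of all tested compounds plus 3 SD, cut at about 24% in these data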;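 further: 0% = enzyme with DMSO and 100% = wells lacking PAFAH1B2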
Target sequence (P68402 whole entry, looked up): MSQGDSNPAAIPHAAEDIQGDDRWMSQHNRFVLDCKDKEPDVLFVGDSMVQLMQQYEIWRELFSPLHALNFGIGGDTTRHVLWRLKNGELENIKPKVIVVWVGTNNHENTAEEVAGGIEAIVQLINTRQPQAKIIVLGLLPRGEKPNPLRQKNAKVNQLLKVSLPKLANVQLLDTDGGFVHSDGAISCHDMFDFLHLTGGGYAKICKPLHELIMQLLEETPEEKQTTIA
ABHD4 inh – inhibitors of mouse ABHD4; Q8VD66; purified mABHD4, FP-Rh probe fluorescence polarization; inhibition, % at 8.92 µM; 370,000 compounds, 0.54% hits;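 active means inhibition exceeding the mean over every tested compound plus 3 SD, cut at about 30% in these data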;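 further: 0% = plate median of compound wells and 100% = S159A mutant with DMSO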
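System: mouse ABHD4 enzyme, wild type / Medium: HEPES pH 7.0, NaCl, Pluronic buffer / Reagent: FP-Rh activity-based fluorescent probe / Control set: S159A mutant high control, sample median low control / Detection: fluorescence polarization with parallel and perpendicular emission, 525/598 nm / Schedule: 45 min + 60 min at 25 °C / Compound dosing: 8.92 µM, single dose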
mABHD4 conf – ABHD4 (mouse) inhibition, FP confirmation. inhibition, % at 8.92 µM. purified mABHD4, FP-Rh probe fluorescence polarization. 1,800 compounds, 55% hits. shares compounds with ABHD4 inh;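 active means mean inhibition across replicates above the hit cutoff set in the primary screen, cut at about 30% in these data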;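 further: 0% = wild-type ABHD4 with DMSO and 100% = catalytically dead S159A mutant with DMSO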
The depositor's hits bear a star; . = no result shown.

SMILES	PAFAH2 FP inh	PAFAH1B3 inh	HTRA1 inh	pPAFAH inh	PAFAH1B2 FP inh	ABHD4 inh	mABHD4 conf
COC(=O)[C@]12C[C@H](CC(=O)NCCCN3CCCC3=O)C(=O)N(Cc3cccc4ccccc34)C1=C[C@H](COCc1ccccc1)O[C@@H]2C	.	.	.	.	.	-3	.
O=C(Nc1nc2ncccn2c1-c1ccc(F)c(F)c1)c1ccccc1	.	.	.	.	.	0	.
Fc1ccccc1N1CCN(c2nc(-c3cccs3)nc3ccccc23)CC1	-3	-2	-26	-3	-2	33*	-25
CCOc1cccc(C=NNc2ccc(S(=O)(=O)Nc3ccccc3C(=O)O)cc2[N+](=O)[O-])c1O	7	9	14	30*	16	62*	66*
CC1=NN(c2ccccc2)C(=O)C1C=Nc1ccc(N(C)C)cc1 (stereo unspecified)	.	.	.	34*	.	39*	2
O=C(O)c1ccc2c(c1)C(=O)N(c1ccc(Nc3ccccc3)cc1)C2=O	6	0	13	.	4	31*	18
O=C(C=Cc1ccco1)c1ccco1	0	5	9	.	-3	32*	12
F[B-](F)(F)COCc1ccccc1Br	4	0	0	.	14	80*	70*
COCc1cn(-c2cccc(-c3noc4c3C(=O)N(CC(=O)N3CCOCC3)CC4)c2)nn1	.	.	.	.	.	32*	5
COc1cc2c(cc1Cl)/C(=C\CCN(C)C)c1ccccc1S2	13	4	-9	3	-4	20	.
CC(=O)/C(=C/Nc1ccc(Oc2ccccc2)cc1)c1ccccc1	10	4	-11	9	5	-4	.
N#Cc1c(NC(=O)c2cccc(S(=O)(=O)Nc3ccc(C(=O)O)cc3)c2)sc2c1CCCC2	10	7	-2	14	16	36*	30*
Cn1nnnc1Sc1ncnc2scc(-c3ccc(Br)cc3)c12	-8	-4	-24	11	0	-5	.
O=C(Nc1ccc(S(=O)(=O)N2CCCCC2)cc1)c1ccncc1	-6	3	-8	0	0	-5	.
NS(=O)(=O)c1ccc(CCNC(=O)CN2C(=O)NC(c3ccccc3)(c3ccccc3)C2=O)cc1	-7	7	0	1	-1	49*	21
Cc1ccc(S(=O)(=O)N(C)C)cc1NC(=O)COC(=O)CCC(=O)c1ccc(F)cc1	-2	2	4	8	3	0	.
CNC[C@H](Cc1ccccc1)NC[C@@H](Cc1cccc2ccccc12)NCCc1ccc(C)cc1	4	8	1	2	5	49*	49*
Cc1ncc(CSc2nccc(=O)[nH]2)c(CO)c1O	-4	0	-1	2	6	2	.
Oc1ccc(NC(=S)Nc2ccc(F)cc2)cc1	0	11	16	9	4	33*	3
C=CCNC(=O)/C=C/c1cccs1	8	1	-4	2	7	3	.
CCOC(=O)c1c(C)oc2c1c(CN1CCN(C(=O)OCC)CC1)c(O)c1ccccc12	6	1	-6	5	-1	31*	39*
CCCCOc1cccc(OCC(=O)Nc2nc3ccccc3[nH]2)c1	0	-4	-7	4	-3	43*	26
NS(=O)(=O)c1ccc(NC2=CC(=O)C(=O)c3ccccc32)cc1	13	19	14	18	2	31*	9
CC1=C(C#N)C(=O)OC(C)(C)C1	8	12	13	15	6	30*	10
Oc1ccc2ccccc2c1N=Nc1ccccn1	9	5	14	14	2	50*	53*
SMILES	PAFAH2 FP inh	PAFAH1B3 inh	HTRA1 inh	pPAFAH inh	PAFAH1B2 FP inh	ABHD4 inh	mABHD4 conf
CCC[C@@H](CN1CCC[C@H]1CN1C(N)=NC[C@H]1CC(C)C)N1C[C@@H](Cc2ccccc2)N(CCCC2CCCC2)C1=N	2	11	-5	-2	3	34*	26
CC(=O)N1CCN(c2nc(-c3cccs3)nc3ccccc23)CC1	5	10	-4	0	2	2	.
CC1(c2nnnn2-c2ccc3c(c2)OCCO3)CSCC(=O)N1CCc1c[nH]c2ccccc12 (stereo unspecified)	.	.	.	.	.	-2	.
NC(Cc1ccccc1)c1csc(Nc2ccc(C(F)(F)F)cn2)n1 (stereo unspecified)	.	.	.	.	.	13	.
Cc1ccc2nc3sc(C(=O)N4CCN(C)CC4)cc3cc2c1	.	.	.	.	.	0	.
O=C(N1CCOCC1)N1CC[C@H]2[C@H](CCCN2Cc2cc(F)cc(F)c2)C1	.	.	.	.	.	-1	.
COc1ccc(-n2c(C)cc(/C=C3\SC(=S)NC3=O)c2C)cc1	7	6	-7	16	1	7	.
O=C(COC(=O)/C=C/c1cccc(Cl)c1)Nc1cccc(S(=O)(=O)NC2=NCCC2)c1	25	-2	-10	0	1	-15	.
Cc1ccc(S(=O)(=O)N2CCN3CCCC3C2)cc1 (stereo unspecified)	-2	12	-5	0	4	-7	.
CCOC(=O)[C@@]12CN(C(=O)OC(C)(C)C)CC=C1N(Cc1ccc(OC)cc1)C(=O)[C@H]2CC(=O)N1CCOCC1	.	.	.	.	.	6	.
Cc1cc(F)ccc1C(=O)N1CCC(Oc2cccnc2)CC1	.	.	.	.	.	-2	.
O=C(c1ccc(S(=O)(=O)Nc2ccccc2F)cc1)N1CCN(c2ccccn2)CC1	-2	5	8	3	2	3	.
COc1ccccc1N1C(=O)C(Cl)=C(Nc2ccccc2O)C1=O	19	-2	9	.	-3	31*	16
C=C(O[C@H]1[C@H](O)CC=C(C(=O)O)[C@@H]1O)C(=O)O	.	.	.	.	.	3	.
Cc1cc(C)nc(OC(C(=O)O)C(OCCC(C)C)(c2ccccc2)c2ccccc2)n1 (stereo unspecified)	-5	6	-2	4	13	35*	47*
O=C(O)/C=C/C(=O)Nc1ccc(O)cc1	0	6	16	19	3	37*	16
COC1=C[C@H](C(=O)N[C@H]2CCCC[C@@H]2NC(C)=O)[C@@]2(C)Cc3ccccc3[C@H]2CC1=O	.	.	.	.	.	1	.
CCCCNc1c(-c2cccc(-c3cc(C(C)=O)cs3)c2)nc2cc(C)ccn12	5	10	5	33*	7	42*	46*
CCCSc1nnc(-c2ccco2)n1C	.	.	.	.	.	1	.
